Experiment [1] in a line: (§1) Displacement of protein A from human IgG antibody by competitive ELISA. In outline:
(§2)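 Competitive ELISA in which test compounds compete with protein A for binding to human IgG; IC50 determined in PBS.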

The species entered for a further experiment is Homo sapiens. The experiment is described as §1. In outline:
as §2

The subject of experiment [2] is Mus musculus. Description: Effect on oxazolone-induced delayed type hypersensitivity in mouse assessed as ear thickness at 50 mg/kg, iv after 7 days challenged with oxazolone on day 3. It is filed as functional. Summed up:
(§3)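 Mice dosed intravenously with vehicle or test compound at 50 mg/kg on days 0, 1 and 2. Oxazolone (50 ll) applied to the right ear surface, first challenge day 3, second day 10. Ear thickness measured days 4–7 and 11–14; redness and crust formation also observed. Mice sacrificed day 14.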

Experiment [3] has as its system Rattus norvegicus. Put plainly: Reduction in synovitis damage in Freund's adjuvant-induced arthritis Lewis rat model at 25 mg/kg, iv after 21 days relative to control. In kind it is functional. On the set-up: scale not given: the % may be the effect or the level left. Summed up: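 Female Lewis rats; arthritis induced by footpad injection of lyophilized Mycobacterium butyricum in mineral oil, monitored for 3 weeks. Intravenous dosing on days −3, −2, −1 pre-adjuvant and days 10, 11, 12 post-adjuvant; body weight recorded. Arthritis (inflammatory) index derived from joint circumference in mm via a geometric formula; incidence and severity scored.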

In experiment [4] the test system is Mus musculus. Put plainly: Effect on oxazolone-induced delayed type hypersensitivity in mouse assessed as ear thickness at 50 mg/kg, iv after 14 days challenged with oxazolone on day 10. In kind it is functional. Summed up: as §3
In experiment [5] the test system is Rattus norvegicus. Put plainly: Reduction in synovitis damage in Freund's adjuvant-induced arthritis Lewis rat model at 50 mg/kg, po after 21 days relative to control. It is filed as functional. Further details: scale not given: the % may be the effect or the level left.
In experiment [6] the test system is Mus musculus. Description: Effect on oxazolone-induced delayed type hypersensitivity in mouse assessed as ear thickness at 50 or 150 mg/kg, po after 7 days challenged with oxazolone on day 3. In kind it is functional, organism-based. Further details: dose 150 mg/kg. In outline:
(§4)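 Oxazolone DTH protocol: 50 ll oxazolone applied to the right ear surface, challenged day 3 and day 10. Ear thickness measured days 4–7 and 11–14. Compound given orally at 50 or 150 mg/kg daily from day 0 to day 13. Hydrocortisone served as comparator.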

Experiment [7] deals with Mus musculus. Description: Effect on oxazolone-induced delayed type hypersensitivity in mouse assessed as ear thickness at 50 or 150 mg/kg, po after 14 days challenged with oxazolone on day 10. It is filed as functional, organism-based. On the set-up: dose 150 mg/kg. In outline: as §4

Molecules are shown by their SMILES. Calls of active or inactive are those of the source. The calls are words filed in the database; no cut-off is given here.

For the compound `Nc1cccc(Nc2ncnc3c2ncn3CCc2ccc3ccccc3c2)c1`, the IC50 – broadly, the concentration at which inhibition is half-maximal – in experiment [1] was found to be 12.5 µM.
Regarding `Nc1ccc(CCn2cnc3c(NC4CCCC(N)C4)ncnc32)cc1` (configuration not stated), the outcome in the experiment listed under Homo sapiens was inactive.
In experiment [1], `Nc1cccc(Nc2ncnc3c2ncn3CCOc2ccccc2)c1` yielded an IC50 of 0.2 µM.
In the case of `Nc1ccc(CCn2cnc3c(Nc4cccc(N)c4)nc(F)nc32)cc1`, the outcome in the experiment listed under Homo sapiens was inactive.
On to `Nc1ccc(Cn2cnc3c(Nc4cccc(N)c4)ncnc32)cc1`, for which the IC50 in experiment [1] is 0.2 µM.
Take `COc1cccc(Nc2ncnc3c2ncn3CCc2ccc(N)cc2)c1`: the result in the experiment filed under Homo sapiens was inactive.
As for `Nc1cccc(Nc2ncnc3c2ncn3CCc2ccc(Cl)cc2)c1`, the IC50 in experiment [1] was 3.6 µM.
The same measure, in the same setting: the same measure for `CC(C)Nc1nc(Nc2cccc(N)c2)c2ncn(CCc3ccc(N)cc3)c2n1`: 1.1 µM; for `Nc1ccc(CCn2cnc3c(Nc4cccc(N)c4)nc(NC4CCCCC4)nc32)cc1`: 9 µM; for `Nc1cccc(Nc2ncnc3c2ncn3CCCOc2ccccc2)c1`: 0.6 µM.
As for `Nc1cccc(Nc2ncnc3c2ncn3Cc2ccc(F)cc2)c1`, in experiment [1], the IC50 turned out to be 1.7 µM.
In the case of `CC(c1cccc(F)c1)n1cnc2c(Nc3cccc(N)c3)ncnc21` (configuration not stated), the IC50 in experiment [1] amounted to 0.2 µM.
In experiment [1], `Nc1ccc(CCn2cnc3c(Nc4cccc(N)c4)nc(NCCCCCCO)nc32)cc1` displayed an IC50 of 4.8 µM.
The same measure, in the same setting: under `Nc1cccc(Nc2ncnc3c2ncn3CCc2ccccc2)c1` stands 2.3 µM.
With `Nc1ccc(CCn2cnc3c(Nc4cccc(N)c4)nc(NC4CCC4)nc32)cc1`, in experiment [1], the IC50 was determined as 2.3 µM.
Consider `NCCNc1nc(Nc2cccc(N)c2)c2ncn(CCc3ccc(N)cc3)c2n1`, for which the result in the experiment filed under Homo sapiens was inactive.
Consider `Nc1cccc(Nc2ncnc3c2ncn3Cc2cccc(Cl)c2)c1`, for which the IC50 in experiment [1] stood at 0.4 µM.
`Nc1cccc(Nc2ncnc3c2ncn3CC2CC2)c1` displayed an IC50 in experiment [1] of 0.4 µM.
The same measure, in the same setting: the same measure for `Nc1ccc(CCn2cnc3c(Nc4cccc(N)c4)nc(NC4CCCC4)nc32)cc1`: 0.2 µM; for `Nc1ccc(CCn2cnc3c(Nc4cccc(N)c4)nc(NC4CC4)nc32)cc1`: 13 µM; for `Nc1cccc(Nc2ncnc3c2ncn3Cc2cccc(F)c2)c1`: 1.8 µM.
With `Nc1ccc(CCn2cnc3c(N4CCNCC4)ncnc32)cc1`, the result in the experiment filed under Homo sapiens was inactive.
Regarding `Nc1cccc(Nc2ncnc3c2ncn3CCOc2ccc(F)cc2)c1`, in experiment [1], the concentration for half-maximal inhibition (IC50) came out at 0.3 µM.
Still for that read-out and setting: the same measure for `Nc1ccc(CCn2cnc3c(Nc4cccc(N)c4)nc(NCc4ccccc4)nc32)cc1`: 1.8 µM; for `Nc1cccc(Nc2ncnc3c2ncn3CCc2cccc(F)c2)c1`: 0.5 µM.
Consider `Nc1ccc(CCn2cnc3c(Nc4cccc(N)c4)nc(NCCCCO)nc32)cc1`, for which, in the experiment filed under Homo sapiens, the result was inactive.
The compound `Nc1ccc(CCn2cnc3c(Nc4cccc(N)c4)nc(NCCO)nc32)cc1` registered an IC50 in experiment [1] of 64 µM.
Same read-out and setting: under `CC(C)(C)CNc1nc(Nc2cccc(N)c2)c2ncn(CCc3ccc(N)cc3)c2n1` stands 6 µM.
For `CN(Cc1cnc2nc(N)nc(N)c2n1)c1ccc(C(=O)N[C@@H](CCC(=O)O)C(=O)O)cc1` [METHOTREXATE], the Activity was determined as 0.17 mm with Mus musculus [2], 20% in the experiment with Rattus norvegicus [3] and 0.46 mm with Mus musculus [4].
`Nc1ccc(CCn2cnc3c(NC4CCNC4)ncnc32)cc1` (configuration not stated): the outcome in the experiment filed under Homo sapiens was inactive.
The same measure, in the same setting: the same measure for `Nc1cccc(Nc2ncnc3c2ncn3CCc2ccc(O)cc2)c1`: “inactive”.
As for `Nc1ccc(CCn2cnc3c(Nc4cccc(N)c4)nc(NCC4CC4)nc32)cc1`, in experiment [1], the IC50 came out at 0.6 µM.
The compound `Nc1cccc(Nc2ncnc3c2ncn3CCOc2ccc(Cl)cc2)c1` registered a half-inhibitory concentration (IC50) in experiment [1] of 0.5 µM.
The same measure, in the same setting: the same measure for `COC(=O)c1ccc(Cn2cnc3c(Nc4cccc(N)c4)ncnc32)cc1`: 0.3 µM.
Regarding `Nc1cccc(Nc2ncnc3c2ncn3CCc2ccc(F)cc2)c1`, the half-inhibitory concentration (IC50) in experiment [1] amounted to 0.6 µM.
Still for that read-out and setting: under `Nc1cccc(Nc2ncnc3c2ncn3Cc2ccc(Cl)cc2)c1` stands 0.5 µM; under `CC(C)CNc1nc(Nc2cccc(N)c2)c2ncn(CCc3ccc(N)cc3)c2n1`, 22 µM.
As for `Nc1ccc(CCn2cnc3c(Nc4cccc(N)c4)ncnc32)cc1`, the Activity with Rattus norvegicus [5] was determined as 30%; in the experiment with Mus musculus [2], 0.19 mm; in the experiment on Rattus norvegicus [3], 25%; in the experiment on Mus musculus [4], 0.56 mm. Besides, in experiment [1], the IC50 amounted to 1 µM. For the same compound, the result with Mus musculus [6] and with Mus musculus [7] was Active.
Turning to `Nc1ccc(CCn2cnc3c(Nc4cccc(F)c4)ncnc32)cc1`, the outcome in the experiment listed under Homo sapiens was inactive.
Still for that read-out and setting: under `Nc1ccc(CCn2cnc3c(NCC4CCCNC4)ncnc32)cc1` (configuration not stated) stands “inactive”.
In the case of `Nc1cccc(CCn2cnc3c(Nc4cccc(N)c4)ncnc32)c1`, in experiment [1], the concentration for half-maximal inhibition (IC50) worked out at 5.1 µM.
In experiment [1], `Nc1ccc(CCn2cnc3c(Nc4cccc(N)c4)nc(N)nc32)cc1` showed an IC50 of 13 µM.
As to `CC(Nc1nc(Nc2cccc(N)c2)c2ncn(CCc3ccc(N)cc3)c2n1)c1cccc(N)c1` (configuration not stated), in experiment [1], the IC50 turned out to be 14 µM.
Still for that read-out and setting: the same measure for `Cc1ccc(CCn2cnc3c(Nc4cccc(N)c4)ncnc32)cc1`: 1.5 µM.

The values are drawn from ChEMBL document CHEMBL1139250, “2,6,9-Trisubstituted purine derivatives as protein A mimetics for the treatment of autoimmune diseases” (Bioorg Med Chem Lett, 2009).
